Hits are enriched below; roughly 6.4% of the tested compounds scored in any of these assays.
tolC growth inh: growth inhibitors of E. coli BW25113 tolC mutant; OD615; AID 573; hit rate 2.2% among 65,000; growth inhibition, % at 10 µM (by protocol);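 active means growth inhibition at or above a cutoff equal to the mean over every tested compound plus 3 SD, cut at about 60% in these data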;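 further: growth measured after 20 h incubation at 37 °C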
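Doses: one dose of 10 µM final / Material: E. coli BW25113 ΔtolC::kan, tolC deletion mutant strain / Buffer or medium: LB with kanamycin 50 µg/mL / Evaluation: percent growth inhibition / Detection: optical density read at 615 nm / Incubation: 37 °C, 20 h exposure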
Jurkat tox 60K: reduces viability or proliferation of Jurkat cells | Jurkat E6.1 viability, ATP luminescence, 48 h | inhibition, % at 4 µM | hit rate 1.2% among 56,000;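 active means inhibition above the mean inhibition of all tested compounds plus 3 SD, cut at about 28% in these data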
Fibroblast inh: blocks proliferation of human lung fibroblasts; LL 47 human lung fibroblast viability, ATP luminescence; hits give low values; viability, % at 10 µM; AID 719; hit rate 1.1% among 85,000;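 active means viability at or below 50% in the single dose screen; inactive means viability above 50%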;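 further: compound exposure lasted 72 h before the ATP readout; 100% = median luminescence of untreated cell-only wells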
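Test system: LL 47 human lung fibroblasts / Quantity: 1,150 cells in each well / Medium: IMEM growth medium with 15% fetal bovine serum / Incubation: 72 h compound exposure at 37 °C after overnight plating / Detection: CellTiter-Glo luminescence measuring cellular ATP / Read-out: % viability versus median cells-only luminescence / Benchmarks: cell-only wells, no compound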
H69AR inhibit: blocks growth of human H69AR lung tumor cells | hit rate 6% among 85,000 | H69AR lung tumor viability, ATP luminescence, 72 h; hits give low values | viability, % at 10 µM;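 active means viability at or below 40%; inactive means viability above 40%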;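 further: multidrug resistant small cell line overexpressing MRP-1 efflux transporter; 100% = mean luminescence of untreated control wells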
E coli WT exp: blocks growth of wild type E. coli BW25113; AID 710; OD600 absorbance; hit rate 0.15% among 98,000; growth inhibition, % at 100 µM;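 active means growth inhibition above about 50% at one test dose, limit read from the data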;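 further: growth measured after 20 h incubation at 37 °C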
HUVEC inhibit: inhibitors of human endothelial cell proliferation | HUVEC proliferation, CellTiter-Glo luminescence, 72 h; hits give low values | viability, % at 10 µM (by protocol) | hit rate 1.1% among 86,000 | AID 648;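 active means viability at or below 30%; inactive means viability above 30%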;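 further: 100% = median luminescence of DMSO-only cell control wells on each plate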
* hit, by the source's call; . = no result given.

SMILES	tolC growth inh	Jurkat tox 60K	Fibroblast inh	H69AR inhibit	E coli WT exp	HUVEC inhibit
Cc1nnc(Sc2nc3ccccc3o2)c2ccccc12	17	8	94	6.8*	9	80
Cc1cc(C(=O)COC(=O)c2ccccc2O)c(C)n1Cc1cccs1	.	.	.	.	0	.
Cc1[nH]c2ccc(-c3nnc(SCC(=O)N4CCCc5ccccc54)o3)cc2c1C	16	-2	97	71	-17	62
Cc1cc(SCC#N)n2nc(C)c(-c3ccccc3)c2n1	61*	8	74	26*	26	53
Cc1ccc(NC(=O)CN2CCCN(S(=O)(=O)c3ccc(Br)s3)CC2)cc1	.	.	100	31*	-8	100
O=C(CSc1nc(O)c(C2CCCCC2)c(=O)[nH]1)Nc1ccc(Cl)cc1	62*	-1	.	.	1	.
O=C(CCN1CCc2ccccc2C1)Nc1ccccc1F	-7	-1	93	109	-3	94
CC(=O)[C@H]1[C@@H]2C(=O)N(c3cccc(Cl)c3)C(=O)[C@@H]2[C@H]2c3ccccc3C=CN21	9	.	102	87	-8	103
N#CCSc1nc2c(sc(=S)n2Cc2ccco2)c(=O)n1-c1ccc(F)cc1	25	.	74	40*	-9	88
COC(=O)c1cc(=O)nc2sc(-c3cccs3)nn12	-25	.	99	104	-3	95
CCCn1c(=O)c(C(=O)Nc2nnc(CC)s2)c(O)c2ccccc21	50	8	99	23*	.	110
Cc1cc(N2CCN(C(=O)c3ccco3)CC2)n2ncc(-c3ccccc3)c2n1	25	3	94	27*	-4	84
O=C(O)c1ccccc1-c1ccccc1C(=O)NCCCO	.	.	93	67	1	96
O=C1CCCCCN1CP(=O)(O)CCc1ccccc1	-10	8	98	96	-1	85
Cc1cc(SCC(=O)N/N=C/c2ccc(O)cc2O)c(C)cc1Br	.	.	37*	26*	13	35
CCOC(=O)N1CCN(C(=O)c2ccc3c(=O)n(Cc4ccc(Cl)cc4)c(=S)[nH]c3c2)CC1	60	.	93	13*	-17	53
COc1ccc(N2CCN(C(=O)Cn3nnc(-c4ccc(OC)c(OC)c4)n3)CC2)cc1	-6	-7	100	15*	-11	101
CC(C)SC1=NC(C)(C)C=C(/C=C/c2c(Cl)cccc2Cl)N1	.	.	84	40	-7	54
CCOC(=O)c1cccc(Nc2ncnc3ccc(C)cc23)c1	.	.	90	22*	15	84
Cc1occc1-c1nnc(SCC(=O)NCc2cccs2)n1-c1ccc(F)cc1	2	-4	104	69	-9	29*
CCc1nnc(NC(=O)CSc2nc3c(cc2C#N)CCC3)s1	-10	2	99	78	-5	77
CC(=O)Oc1ccc(N2C(=O)C3C(C2=O)C2(C)C=CC3(C)O2)cc1 (configuration not stated)	18	20	27*	2.3*	.	95
Cc1ccc(S(=O)(=O)Cc2ccc(C(=O)O)o2)cc1	.	.	98	91	-14	93
CCc1ccc2[nH]c3nc(SCc4nnc(-c5ccc(C)cc5)o4)nnc3c2c1	.	.	44*	9.4*	.	36
Cc1cc(C)nc(SCC(=O)c2ccc3c(c2)OCCO3)n1	.	.	.	.	-3	.
SMILES	tolC growth inh	Jurkat tox 60K	Fibroblast inh	H69AR inhibit	E coli WT exp	HUVEC inhibit
Cc1cc(C)n(-c2nc(NC(C)C)nc(NC(C)C)n2)n1	88*	5	.	.	17	.
COc1cc(C(=O)NCCOc2cc(C)cc(C)c2)c(Br)c(OC)c1OC	.	.	.	.	3	.
CCOC(=O)c1sc2nc(CC(=O)OC)nc(NCc3ccco3)c2c1C	14	.	96	64	-2	97
C=CCOc1c2ccc(C(=O)NCCc3ccc(C)cc3)cc2nn1C	.	.	.	.	-1	.
CCOC(=O)C(C)Sc1nnc(Cc2cc(=O)[nH]c(=O)[nH]2)n1-c1ccc(Cl)cc1 (configuration not stated)	-8	4	98	90	6	97
C=CCOC(=O)C(C#N)c1nc2ccccc2nc1N1CCCC1 (configuration not stated)	96*	4	96	73	4	106
O=C(CN1CCOCC1)Nc1ccc(Oc2ccc(NC(=O)CN3CCOCC3)cc2)cc1	-8	-5	109	101	6	104
COc1cc(-c2cc(OC)c3c(C)oc(C)c3c(=O)c2)ccc1O	7	2	86	30*	7	72
CCCCCCc1ccc(-c2ncc(N)cn2)cc1	100*	51*	101	65	15	57
COC(=O)C(OC(=O)c1ccc(OC)cc1)C(=O)OC	.	.	98	94	.	94
COc1cc(CSc2nnnn2-c2ccc(C)cc2)cc(OC)c1OC	42	89*	86	60	-10	85
O=[n+]1cc(-c2cccc3ccccc23)n([O-])c2c1CCC2	.	.	113	97	1	96
CC(=O)O[C@]1(C(C)=O)CC[C@H]2[C@@H]3C[C@H](C)C4=CC(=O)CC[C@]4(C)[C@H]3CC[C@@]21C	0	.	91	5.1*	.	102
CCN1CCN(c2ncnc3c2cnn3-c2ccccc2)CC1	-3	5	103	88	3	98
Cc1ccc(C(=O)N2CCN(c3ncnc4c3cnn4-c3ccccc3)CC2)cc1	.	.	99	21*	.	84
CCC1CCCCN1c1nc(-c2ccncc2)nc2ccccc12 (configuration not stated)	-3	.	89	17*	-14	43
CCn1c(=S)sc2c(=O)n(-c3ccccc3)c(SC)nc21	49	.	102	61	-6	94
CCn1c(COc2ccc(C)cc2)nnc1SCC(=O)Nc1cc(OC)ccc1OC	22	4	94	18*	-8	93
O=C(Cc1ccccc1)Nc1nc(-c2cccs2)cs1	40	5	101	87	2	86
Cc1cc(C)nc(NC(=O)CSc2nc3ccccc3s2)n1	.	.	89	91	-4	86
CC(C)(C)NC(=O)NC(=O)CN1CCN(c2ncc(C(F)(F)F)cc2Cl)CC1	.	.	98	61	1	93
Brc1ccc(CSc2nnc(-c3cnccn3)n2Cc2ccco2)cc1	64*	5	95	56	-6	79
Cc1cc(NC(=O)c2c(-c3ccccc3Cl)noc2C)no1	-7	10	.	.	-6	.
Cc1ccc(SCCC(=O)Nc2cccc(N(C)S(C)(=O)=O)c2)cc1	.	.	95	92	6	103

Screening results from PubChem BioAssay.
